Test results from PMC10088587 (Archives of Microbiology, 2023).
Converted amounts (≈) assume the structure as drawn. Structures can show the parent of a compound that is named as a salt.

Experiments:
[1] = test system: influenza A/PR/8/34 (H1N1) virus; assay type: cell-based
[2] = Cytotoxicity assay; assay type: cell-based; conditions: dog, MDCK cells
Procedure, shortened: (§1)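 MDCK cells seeded at 3×10^4/well in 10% FBS and grown 24 h at 37 °C to semi-confluency. Exposed 48 h to twofold dilutions of test compound (2.5 to 0.001 mg/ml), 4 wells per dilution. MTT for 2–3 h at 37 °C in the dark, formazan dissolved in DMSO, OD read at 540 nm, viability taken as % of untreated control. CC50 read from dose-response curves.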

[3] = Critical micelle concentration; assay type: physicochemical
[4] = test system: H1N1-induced apoptosis in MDCK cells; assay type: cell-based
[5] = test system: MDCK cells; test: Cytotoxicity assay; assay type: cell-based; conditions: 48 h, MTT; for NCTC (EC50): NCTC was selected as EC50 (HA test)
Procedure, shortened: as §1

[6] = test system: MDCK cells; assay type: cell-based
[7] = target: virus surface HA glycoprotein (Influenza A virus, UniProt P03452); test: Hemagglutination inhibition assay; assay type: biochemical; conditions: twofold dilutions from CC50, 4 HA unit of virus, 1% cRBC
Chain of virus surface HA glycoprotein (P03452 18-342 limits assumed): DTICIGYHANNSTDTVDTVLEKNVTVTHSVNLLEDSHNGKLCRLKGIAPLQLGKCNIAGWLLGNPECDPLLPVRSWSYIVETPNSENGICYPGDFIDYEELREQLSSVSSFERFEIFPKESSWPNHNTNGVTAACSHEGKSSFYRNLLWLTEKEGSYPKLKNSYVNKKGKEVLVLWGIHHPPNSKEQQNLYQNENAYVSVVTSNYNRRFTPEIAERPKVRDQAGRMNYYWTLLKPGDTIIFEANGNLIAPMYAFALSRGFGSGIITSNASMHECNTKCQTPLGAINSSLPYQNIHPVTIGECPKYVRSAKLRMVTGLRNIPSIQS
Chain of virus surface HA glycoprotein (P03452 344-565 limits assumed): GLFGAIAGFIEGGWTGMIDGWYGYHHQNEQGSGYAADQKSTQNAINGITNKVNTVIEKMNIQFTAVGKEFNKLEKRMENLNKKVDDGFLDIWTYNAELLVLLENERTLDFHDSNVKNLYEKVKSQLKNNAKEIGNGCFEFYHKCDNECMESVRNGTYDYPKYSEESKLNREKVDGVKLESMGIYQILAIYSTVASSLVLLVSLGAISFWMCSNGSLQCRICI

NC12CC3CC(CC(C3)C1)C2 [Ama, amantadine hydrochloride, reference compound]
Log HA decrement (mean ± SD), Co-pen [1]: 7 logs
CC50 at 48 h [2]: 197 ± 1.5 µg/mL
EC50 at 48 h [2]: 98.5 µg/mL

CCCCCCCCCCCCCCCC[N+](C)(C)CCCCCC[N+](C)(C)CCCCCCCCCCCCCCCC.[Br-].[Br-] [GSA, Hexamethylene-1,6-bis(N,N-dimethyl-N-hexadecylammonium bromide)]
CMC (critical micelle concentration) [3]: 0.034
Log HA decrement (mean ± SD), Co-pen [1]: 6.5 logs
Apoptosis evaluation (%), Q4 healthy cells [4]: 54.85%
CC50 [5]: 7.7 ± 0.0 µg/mL
NCTC (EC50) [5]: 2.6 ± 1.7 µg/mL

CCCCCCCCCCCC[N+](C)(C)CCCNCCC[N+](C)(C)CCCCCCCCCCCC.[Br-].[Br-] [GSB, 4-aza-1,7-heptane-bis(N,N-dimethyl-N-dodecylammonium bromide)]
CMC (critical micelle concentration) [3]: 1.047
Apoptosis evaluation (%), Q2 late apoptosis [4]: 49.50%
CC50 [5]: 1.9 ± 0.1 µg/mL
NCTC (EC50) [5]: 0.7 ± 0.3 µg/mL

CCCCCCCCCCCC[N+](C)(C)CCCCCCCCCC[N+](C)(C)CCCCCCCCCCCC.[Br-].[Br-] [GSC, Decamethylene-1,10-bis(N,N-dimethyl-N-dodecylammonium bromide)]
Apoptosis evaluation (%), Q4 healthy cells [6]: 37.500 ± 9.900%
CMC (critical micelle concentration) [3]: 0.63
Log HA decrement (mean ± SD), Co-pen [1]: 6.5 logs
Log HA decrement (mean ± SD), Pre-pen [1]: 4.5 logs
Apoptosis evaluation (%), Q4 healthy cells [4]: 37.50%
CC50 [5]: 4.0 ± 0.0 µg/mL
NCTC (EC50) [5]: 1.2 ± 0.6 µg/mL

CCCCCCCCCCCC[N+](C)(C)CCOCC[N+](C)(C)CCCCCCCCCCCC.[Br-].[Br-] [GSD, 3-oxa-1,5-pentane-bis(N,N-dimethyl-N-dodecylammonium bromide)]
CMC (critical micelle concentration) [3]: 1.047
Log HA decrement (mean ± SD), Post-pen [1]: 5.5 logs
Apoptosis evaluation (%), Q2 late apoptosis [4]: 46.70%
CC50 [5]: 4.9 ± 0.1 µg/mL
NCTC (EC50) [5]: 1.7 ± 0.6 µg/mL

CCCCCCCCCCCC[N+](C)(C)CCCCCC[N+](C)(C)CCCCCCCCCCCC.[Br-].[Br-] [GSE, Hexamethylene-1,6-bis (N,N-dimethyl-N-dodecylammonium bromide)]
CMC (critical micelle concentration) [3]: 0.98
Apoptosis evaluation (%), Q3 early apoptosis [4]: 54.10%
CC50 [5]: 3.4 ± 0.0 µg/mL
NCTC (EC50) [5]: 0.9 ± 0.5 µg/mL

CCCCCCCCCCCCCCCC[N+](C)(C)CCCCCCCCCC[N+](C)(C)CCCCCCCCCCCCCCCC.[Br-].[Br-] [GSF, Decamethylene-1,10-bis(N,N-dimethyl-N-hexadecylammonium bromide)]
Apoptosis evaluation (%), Q4 healthy cells [6]: 82.950 ± 8.132%
CMC (critical micelle concentration) [3]: 0.032
Apoptosis evaluation (%), Q4 healthy cells [4]: 70.50%
CC50 [5]: 8.8 ± 0.0 µg/mL
NCTC (EC50) [5]: 1.7 ± 0.5 µg/mL

CCCCCCCCCCCCCCCC[N+](C)(C)CCCCCCCCCCCC[N+](C)(C)CCCCCCCCCCCCCCCC.[Br-].[Br-] [GSG, Dodecamethylene-1,12-bis(N,N-dimethyl-N-hexadecylammonium bromide)]
CMC (critical micelle concentration) [3]: 0.022
Apoptosis evaluation (%), Q4 healthy cells [4]: 70.10%
CC50 [5]: 11.9 ± 0.0 µg/mL
NCTC (EC50) [5]: 1.7 ± 1.3 µg/mL

CCCCCCCCCCCCCCCC[N+](C)(C)Cc1ccc(C[N+](C)(C)CCCCCCCCCCCCCCCC)cc1.[Br-].[Br-] [GSH, 1,4-phenylene-bis(methylene)bis (N,N-dimethyl-N-hexadecylammonium bromide)]
CMC (critical micelle concentration) [3]: 0.48
Apoptosis evaluation (%), Q4 healthy cells [4]: 68.05%
CC50 [5]: 522.2 ± 0.0 µg/mL
NCTC (EC50) [5]: 36.7 ± 28.6 µg/mL

CCCCCCCCCCCCCCCCCC[N+](C)(C)CCCCCCCCCC[N+](C)(C)CCCCCCCCCCCCCCCCCC.[Br-].[Br-] [GSI, Decamethylene-1,10-bis(N,N-dimethyl-N-octadecylammonium bromide)]
Apoptosis evaluation (%), Q4 healthy cells [6]: 84.850 ± 1.202%
CMC (critical micelle concentration) [3]: 0.0213
Apoptosis evaluation (%), Q4 healthy cells [4]: 77.90%
CC50 [5]: 16.4 ± 0.0 µg/mL
NCTC (EC50) [5]: 2.6 ± 1.5 µg/mL

CCCCCCCCCCCCCCCCCC[N+](C)(C)CCCCCCCCCCCC[N+](C)(C)CCCCCCCCCCCCCCCCCC.[Br-].[Br-] [GSJ, Dodecamethylene-1, 12-bis (N, N-dimethyl-N-octadecylammonium bromide)]
CMC (critical micelle concentration) [3]: 0.0331
Apoptosis evaluation (%), Q4 healthy cells [4]: 68.75%
CC50 [5]: 48.6 ± 0.0 µg/mL
NCTC (EC50) [5]: 0.6 ± 0.2 µg/mL

CCCCCCCCCCCCCCCCCC[N+](C)(C)Cc1ccc(C[N+](C)(C)CCCCCCCCCCCCCCCCCC)cc1.[Br-].[Br-] [GSK, 1,4-phenylene-bis(methylene) bis (N,N-dimethyl-N-octadecylammonium bromide)]
CMC (critical micelle concentration) [3]: 0.29
CC50 [5]: 1229.2 ± 0.0 µg/mL
NCTC (EC50) [5]: 307.3 ± 0.0 µg/mL

CCC(CC)O[C@@H]1C=C(C(=O)O)C[C@H](N)[C@H]1NC(C)=O [Ose, oseltamivir carboxylate, reference compound]
Dilution to give HI + [7]: 1st
Log HA decrement (mean ± SD), Co-pen [1]: 8 logs
Log HA decrement (mean ± SD), Post-pen [1]: 8 logs
Log HA decrement (mean ± SD), Pre-pen [1]: 8 logs
CC50 [5]: 788.5 ± 6.0 µg/mL (≈ 2770 µM)
NCTC (EC50) [5]: 394.2 ± 0.0 µg/mL
